For series [1], the system named is SH-SY5Y. Nature of the series: Neuroprotective activity in human SH-SY5Y cells assessed as inhibition H2O2-induced reduction of cell viability at 10 uM after 24 hrs by phase-contrast micrograph analysis. Type of series: functional, cell-based. An outline of the steps:
(§1)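 SH-SY5Y cells seeded at 1×10^4 cells/well. After 24 h, medium replaced with compound (1.25, 2.5, 5, 10 μM) for 24 h at 37 °C. Cells then exposed to 100 μM H2O2 for 24 h and assessed by MTT, with phase-contrast images (200×). Viability given relative to cells without H2O2, three independent experiments.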

The subject of series [2] is Radical scavenging activity. Nature of the series: Antioxidant activity assessed as DPPH free radical scavenging activity after 30 mins by spectrophotometric analysis. Type of series: functional. An outline of the steps: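 Methanolic DPPH at 400 μM combined with serially diluted sample (1:9 by volume), 30 min at 37 °C in the dark, absorbance at 517 nm. Scavenging % = [1 − (A − C)/B] × 100, with a sample-only blank and MeOH as negative control. IC50 values are mean ± SD of three determinations.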

The target of series [3] is Amyloid-beta precursor protein (Homo sapiens) (UniProt P05067). Kind of series: Inhibition of amyloid beta (1 to 42) (unknown origin) self-induced aggregation at 20 uM after 46 to 48 hrs by thioflavin-T based fluorometric assay. An outline of the steps:
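HFIP-pretreated Aβ(1–42) redissolved at 25 μM in 50 mM phosphate buffer, pH 7.4. Compound at 20 μM final, with 10% final solvent, run in independent triplicates with a solvent control. Incubated in the dark at room temperature for 46–48 h without agitation. 5 μM ThT in glycine-NaOH pH 8.0 added, ex/em 446/490 nm. Inhibition = 100 − (IFi/IFo × 100).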

Series [4] has the same target. Kind of series: Inhibition of Cu2+-induced amyloid beta (1 to 42) (unknown origin) aggregation assessed as reduction of H2O2 production at 800 nM after 30 mins by HRP/Amplex red assay. An outline of the steps:
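Mixture of CuCl2 400 nM, Aβ, compound 800 nM (1% DMSO) and sodium ascorbate 10 μM in phosphate buffer, 30 min at room temperature. Amplex Red/HRP working solution then added and incubated a further 30 min at room temperature. Fluorescence read at ex/em 530/590 nm, at least three measurements.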

Series [5] is described as follows: Metal chelating activity of the compound assessed as Fe2+-compound complex formation at 25 uM by UV-vis spectrometry. Type of series: physicochemical.
Series [6] can be described thus: Ratio of resveratrol IC50 to compound IC50 for DPPH free radical scavenging activity. In general terms: Loss of DPPH colour is used to gauge radical scavenging.
For series [7], the system named is SH-SY5Y. Nature of the series: Neuroprotective activity in human SH-SY5Y cells assessed as inhibition H2O2-induced reduction of cell viability at 1.25 to 10 uM after 24 hrs by phase-contrast micrograph analysis. The series is classed as functional, cell-based. To be noted: in the assay text read “MTT assay” for “phase-contrast micrograph analysis”. An outline of the steps:
as §1

Series [8] has as its target Amyloid-beta precursor protein (Homo sapiens) (UniProt P05067). Kind of series: Inhibition of Cu2+-induced amyloid beta (1 to 42) (unknown origin) aggregation at 50 uM after 24 hrs by thioflavin-T based fluorometric assay. An outline of the steps: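 Aβ(1–42) at 25 μM final in HEPES pH 6.6 with NaCl, with or without 25 μM Cu2+, plus 50 μM compound, incubated at 37 °C for 24 h. Sample diluted into 50 mM glycine-NaOH pH 8.0 containing 5 μM ThT, read at ex/em 446/490 nm. Mean ± SD of three independent experiments.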

A short description of series [9]: Cytotoxicity against human SH-SY5Y cells assessed as reduction of cell viability at 1 to 50 uM after 24 hrs by MTT assay. The series is classed as cell-based. An outline of the steps:
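SH-SY5Y cells grown in EMEM/Ham's F-12 (1:1) with 10% FBS, penicillin and streptomycin, 37 °C, 5% CO2. Seeded at 1×10^4 cells/well, switched to serum-free medium, exposed to compound for 24 h. MTT 4 h at 37 °C, formazan dissolved in DMSO, A570 with 630 nm reference. Mean ± SD of three independent experiments.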

Series [10] in a line: Metal chelating activity of the compound assessed as Cu2+-compound complex formation at 25 uM by UV-vis spectrometry. Type of series: physicochemical. An outline of the steps: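 Difference UV–vis spectra obtained by subtracting metal-alone and compound-alone spectra from the spectra of the mixture. Stoichiometry assessed with ligand fixed at 25 μmol/L and Cu2+ titrated from 2 to 50 μmol/L.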

We go through 23 molecules from ChEMBL document CHEMBL3098033, “Design, synthesis and biological evaluation of imine resveratrol derivatives as multi-targeted agents against Alzheimer's disease” (Eur J Med Chem, 2014).

The structures appear in SMILES notation. pIC50: −log10 of the molar value. Active and inactive are the calls of the source. No cut-off for these calls is given here.

Chain of Amyloid-beta precursor protein (Homo sapiens) (P05067 whole entry): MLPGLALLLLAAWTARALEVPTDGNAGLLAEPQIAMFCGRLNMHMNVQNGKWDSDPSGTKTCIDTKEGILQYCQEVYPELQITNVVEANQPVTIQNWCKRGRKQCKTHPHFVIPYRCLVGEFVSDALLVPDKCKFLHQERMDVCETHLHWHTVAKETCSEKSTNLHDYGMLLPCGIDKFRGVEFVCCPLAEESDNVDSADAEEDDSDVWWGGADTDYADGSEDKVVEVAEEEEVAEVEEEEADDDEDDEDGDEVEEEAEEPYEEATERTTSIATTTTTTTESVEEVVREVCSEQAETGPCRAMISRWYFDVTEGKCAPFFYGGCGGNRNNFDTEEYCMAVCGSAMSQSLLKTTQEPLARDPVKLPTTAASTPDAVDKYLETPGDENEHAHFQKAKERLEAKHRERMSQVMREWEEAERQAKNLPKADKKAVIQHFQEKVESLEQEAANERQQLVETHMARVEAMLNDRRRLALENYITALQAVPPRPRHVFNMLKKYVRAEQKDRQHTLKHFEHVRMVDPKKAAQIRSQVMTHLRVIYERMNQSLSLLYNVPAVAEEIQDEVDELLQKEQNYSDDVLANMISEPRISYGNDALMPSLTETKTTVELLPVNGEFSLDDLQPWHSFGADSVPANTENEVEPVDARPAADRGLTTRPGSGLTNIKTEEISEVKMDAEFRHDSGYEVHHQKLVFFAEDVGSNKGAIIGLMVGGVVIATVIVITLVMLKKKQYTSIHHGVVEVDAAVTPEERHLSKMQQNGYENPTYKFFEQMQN

As usually defined, the pIC50 is the IC50 on a negative log10 scale, so that one unit is a factor of ten. A word on the inhibition: it is how much of the control response was suppressed. On to `Oc1ccc(/C=C/c2cc(O)cc(O)c2)cc1` [RESVERATROL], for which, in the series on SH-SY5Y [1], the result was Active. In addition, the pIC50 in series [2] is 3.96. The molecule further yielded an inhibition in [3] of 64.2%.
Consider `COc1ccc(O)c(/C=N/c2ccccc2)c1`, for which the pIC50 in [2] is 3.10. In [3], this molecule registered an inhibition of 29%.
The corresponding values for `Oc1ccc(/N=C/c2ccccc2O)cc1` are 3.40 and 71.2%.
The corresponding values for `COc1ccc(/C=N/c2ccccc2O)cc1` are 4.49 and 35.7%.
The corresponding values for `Oc1cccc(/N=C/c2ccccc2O)c1` are under 2.70 and 66.1%.
In the case of `O=C(O)CN(CCN(CC(=O)O)CC(=O)O)CC(=O)O`, in series [4], the inhibition was over 90%.
On to `Oc1cccc(/C=N/c2ccccc2O)c1`, for which the negative logarithm of the IC50 (pIC50) in series [2] was 4.18. Also, the inhibition in [3] was determined as 64.3%.
The corresponding values for `Oc1ccc(Cl)cc1/C=N/c1ccccc1` are under 2.70 and 33.8%.
The like results for `Oc1ccccc1/C=N/c1ccccc1F` were, in that order, under 2.70 and 27.8%.
The like results for `Oc1ccccc1/C=N/c1ccccc1O` were, in that order, 4.29 and 67.2%.
Regarding `Oc1ccccc1/C=N/c1cccc(F)c1`, the pIC50 in series [2] is under 2.70. Moreover, the inhibition in series [3] came to 31.3%.
The corresponding values for `CN(C)c1ccc(/C=N/c2ccccc2O)cc1` are 4.35 and 55.8%.
`Oc1ccc(/C=N/c2ccccc2O)cc1O`: the Activity result in series [5] is reported as “Active”; in series [9], “Non-toxic”; in series [10], “Active”. The Ratio IC50 in series [6] stood at 7.7. Also, the inhibition was found to be 80% in [4], 64.6% in [3] and 68.1% in series [8]. Further, the pIC50 in [2] is 4.85. For the same molecule, the result in the series with SH-SY5Y [7] was Active.
`Oc1ccccc1/C=N/c1ccccc1` [2-((PHENYLIMINO)METHYL)PHENOL]: in series [2], the pIC50 was under 2.70. The molecule also had an inhibition in series [3] of 44.9%.
As to `Oc1ccccc1/N=C/c1cccc(F)c1`, in [2], the pIC50 is 4.43. For the same molecule, the inhibition in series [3] amounted to 67.6%; in series [8], 70.2%. Also, the outcome in the series with SH-SY5Y [7] was Active. Also, the Activity result in series [9] is on record as “Non-toxic”.
With `Oc1ccccc1/N=C/c1ccccc1`, the pIC50 in [2] is 4.40. The same molecule came in with an inhibition in series [3] of 51.7%.
The like results for `Oc1ccccc1/N=C/c1ccc(F)cc1` were, in that order, 4.38 and 67.8%.
The like results for `Oc1ccccc1/C=N/c1ccc(F)cc1` were, in that order, under 2.70 and 24.9%.
The corresponding values for `COc1ccc(/C=N/c2ccccc2O)cc1OC` are 4.55 and 39.4%.
Turning to `Oc1ccccc1/N=C/c1ccccc1F`, the pIC50 in series [2] is 4.36. The molecule further gave an inhibition in series [3] of 69.4%.
Consider `Oc1c(I)cc(Cl)c2cccnc12`, for which the inhibition in series [4] is 75%; in series [8], 66.7%.
For `Oc1ccc(/C=N/c2ccccc2O)c(O)c1`, the negative-log IC50 (pIC50) in series [2] is 4.42. In series [3], this molecule returned an inhibition of 63.1%.
Turning to `Oc1ccc(/C=N/c2ccccc2O)cc1`, the negative logarithm of the IC50 (pIC50) in series [2] was 4.58. Moreover, the inhibition amounted to 70.9% in series [3] and 83.7% in series [8]. In addition, the outcome with SH-SY5Y [7] was Active. Also, the Activity result in series [9] is recorded as “Non-toxic”.
